The structures appear in SMILES notation. ≈ marks a conversion by molar mass, not a printed value.

The nature of series [1]: Solubility of 10 mg compound in aqueous buffer at pH 7.3 and 37 degree Celsius after 4.0 hr. The series is classed as physicochemical. The following applies: read-out: Concentration. An outline of the steps:
(§1)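 Crystalline compound (stated amount) was agitated in 1 mL phosphate-buffered saline (NaH2PO4/NaCl, pH 7.3) at 37 °C. At each time point samples were centrifuged 5 min at 14000 rpm. Supernatant was diluted in mobile phase and quantified by HPLC against standards. Concentrations were corrected for prodrug decomposition.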

Series [2] can be described thus: Compound was evaluated for the octanol/water partition coefficient at 37 degree Celsius at 4.5 hour. It is filed as physicochemical. In short, it runs like this:
(§2)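 Dilute aqueous solutions were equilibrated with 1-octanol at 37 °C. At each sampling interval the tubes were centrifuged. Aliquots of the octanol layer, then of the water layer, were diluted into methanol and stored at -20 °C for analysis.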

Series [3] is described as follows: Compound was evaluated for the octanol/water partition coefficient at 37 degree Celsius at 24.5 hour. It is filed as physicochemical. In short, it runs like this: as §2
In series [4] the test system is Human alphaherpesvirus 1. Briefly: virus rating as the measure of the activity against herpes simplex virus type 1(strain 377). The series is classed as functional.
For series [5], the system named is Human alphaherpesvirus 1. The experiment in a line: In vitro activity against herpes simplex virus type 1(strain 377) and the minimum inhibitory concentration was determined. It is filed as functional.
The nature of series [6]: Solubility of 10 mg compound in aqueous buffer at pH 7.3 and 37 degree Celsius after 13.5 hr. The following applies: read-out: Concentration. The series is classed as physicochemical. In short, it runs like this: as §1
Series [7] can be described thus: Compound was evaluated for the octanol/water partition coefficient at 37 degree Celsius at 3.0 hr. The series is classed as physicochemical. An outline of the steps: as §2
Series [8] is described as follows: Solubility of 10 mg compound in aqueous buffer at pH 7.3 and 37 degree Centigrade after 8.0 hr. The series is classed as physicochemical. As to conditions: read-out: Concentration. An outline of the steps: as §1
Series [9] can be described thus: Solubility of 20 mg compound in aqueous buffer at pH 7.3 and 37 degree Celsius after 13.5 hr. It is filed as physicochemical. The following applies: read-out: Concentration. An outline of the steps:
as §1

Series [10] is described as follows: Solubility of 20 mg compound in aqueous buffer at pH 7.3 and 37 degree Celsius after 4.0 hr. The series is classed as physicochemical. The following applies: read-out: Concentration. An outline of the steps:
as §1

A short description of series [11]: Solubility of 20 mg compound in aqueous buffer at pH 7.3 and 37 degree Centigrade after 8.0 hr. It is filed as physicochemical. As to conditions: read-out: Concentration. An outline of the steps: as §1
The nature of series [12]: Compound was evaluated for the octanol/water partition coefficient at 37 degree Celsius at 10.5 hour. The series is classed as physicochemical. In short, it runs like this: as §2
The nature of series [13]: Compound was evaluated for the octanol/water partition coefficient at 37 degree Celsius at 1.0hr. The series is classed as physicochemical. The following applies: 1 h. An outline of the steps:
as §2

Series [14] in a line: Solubility of 150 mg compound in aqueous buffer at pH 7.3 and 37 degree Celsius after 8.0 hr. The following applies: read-out: Concentration. The series is classed as physicochemical. An outline of the steps:
as §1

The nature of series [15]: Solubility of 150 mg compound in aqueous buffer at pH 7.3 and 37 degree Celsius after 4.0 hr. It is filed as physicochemical. As to conditions: read-out: Concentration. In short, it runs like this:
as §1

For series [16], the system named is Human alphaherpesvirus 1. The experiment in a line: Compound was evaluated for its activity against herpes simplex virus type 1(strain 377) and the minimum inhibitory concentration was determined. The series is classed as functional.

As to `CCCC(=O)O[C@H]1C(n2cnc3c(N)ncnc32)O[C@H](CO)[C@@H]1O` (some centres undefined), the solubility at 4 h in series [1] is 3.38 mg/mL (≈ 10 mM). Further, the Partition coefficient was determined as 0.969 in series [2], 0.975 in series [3] and 0.911 in [7]. Moreover, the VR in the series on Human alphaherpesvirus 1 [4] turned out to be 1.5. Also, the MIC50 against Human alphaherpesvirus 1 [5] came to 71.9 µg/mL (≈ 0.213 mM). Moreover, in series [6], the solubility at 13.5 h was found to be 3.31 mg/mL (≈ 9.81 mM). In series [8], the solubility at 8 h is 3.54 mg/mL (≈ 10.5 mM).

On to `CCCCC(=O)O[C@H]1C(n2cnc3c(N)ncnc32)O[C@H](CO)[C@@H]1O` (some centres undefined), for which the Partition coefficient was determined as 2.2 in [2]; 2.8 in series [3]; 2.5 in series [7]; 3 in series [12]; 2.5 in [13]. In [9], the solubility at 13.5 h turned out to be 11 mg/mL (≈ 31.3 mM). For the same molecule, the solubility at 4 h in series [10] was 9.28 mg/mL (≈ 26.4 mM). Further, the VR with Human alphaherpesvirus 1 [4] is 2.6. In addition, in the series on Human alphaherpesvirus 1 [5], the MIC50 turned out to be 56.8 µg/mL (≈ 0.162 mM). Besides, the solubility at 8 h in [11] worked out at 10.8 mg/mL (≈ 30.7 mM).

Take `CCC(=O)O[C@H]1C(n2cnc3c(N)ncnc32)O[C@H](CO)[C@@H]1O` (some centres undefined): the Partition coefficient in series [2] was found to be 0.318; in [3], 0.329; in series [7], 0.359; in series [12], 0.335; in series [13] it was 0.336. The solubility at 13.5 h in series [9] is 13 mg/mL (≈ 40.2 mM). The solubility at 4 h in series [10] was determined as 11.1 mg/mL (≈ 34.3 mM). In the series on Human alphaherpesvirus 1 [4], this molecule showed a VR of 1.9. In the series on Human alphaherpesvirus 1 [5], this molecule returned an MIC50 of 29.3 µg/mL (≈ 0.0906 mM). Further, the solubility at 8 h in [11] was found to be 11 mg/mL (≈ 34 mM).

As for `CC(=O)O[C@H]1C(n2cnc3c(N)ncnc32)O[C@H](CO)[C@@H]1O` (some centres undefined), the Partition coefficient in series [2] is recorded as 0.118; in series [3] it was 0.122; in series [7], 0.134; in series [12], 0.127; in series [13] it was 0.149. The VR with Human alphaherpesvirus 1 [4] is 2.3. Besides, in the series with Human alphaherpesvirus 1 [5], the MIC50 came to 26.2 µg/mL (≈ 0.0847 mM). Also, in [14], the solubility at 8 h is 93.6 mg/mL (≈ 303 mM). The solubility at 4 h in series [15] stood at 93.6 mg/mL (≈ 303 mM).

As to `Nc1ncnc2c1ncn2[C@@H]1O[C@H](CO)[C@@H](O)[C@@H]1O` [VIDARABINE], in the series on Human alphaherpesvirus 1 [16], the MIC50 stood at 9.5 µg/mL (≈ 0.0355 mM). The VR in the series with Human alphaherpesvirus 1 [4] is listed as 2.
